Measured values from article PMC6675461 (Bioorganic & medicinal chemistry, 2009).
Where a name gives a salt, the structure may show the parent alone. Read-outs that look alike come from different tables or passages of the source.

Assays:
[1] = test system: NCI-60 human tumor cell lines; assay: NCI-60 human tumor cell line anticancer drug screen; type: cell-based; settings: read-out: GI50 range, all nine types of cancer cells
[2] = test system: four prostate cancer cell lines (DU 145, PC-3, LNCaP, PPC-1); assay: SRB assay, average over prostate cancer cell lines and selectivity vs RH7777; type: cell-based, human; settings: for IC50: Homo sapiens, RH7777, read-out: Aver. (average IC50 of four prostate cells IC50s)
Method in brief: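 The control line was LPL receptor-negative RH7777 in DMEM/10% FBS. The prostate IC50s were averaged. Selectivity = IC50 in RH7777 divided by the average tumor-cell IC50.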

[3] = test system: three melanoma cell lines (B16-F1, A375, WM-164); assay: SRB assay, average over melanoma cell lines and selectivity vs fibroblast; type: cell-based, human, mouse; settings: for IC50: Fibroblast
[4] = test system: WM-164 cells; assay: SRB antiproliferative assay, WM-164 melanoma cells; type: cell-based, human; settings: read-out: IC50 ± SEM WM-164
Method in brief: (§1)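 Melanoma lines (human A375, WM-164; mouse B16-F1) and human dermal fibroblasts were grown in DMEM with 5% FBS, 1% antibiotic/antimycotic and bovine insulin (5 μg/mL) at 37 °C, 5% CO2. Diastereomeric mixtures were applied over a wide concentration range for 48 h. Cells were then TCA-fixed (10%), washed, air-dried overnight and SRB-stained, with absorbance read at 560 nm. IC50 (50% growth inhibition versus untreated) was obtained by nonlinear regression.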

[5] = test system: B16-F1 cells; assay: SRB antiproliferative assay, B16-F1 melanoma cells; type: cell-based, mouse; settings: read-out: IC50 ± SEM B16-F1, 48 h, diastereomeric mixtures
Method in brief: as §1

[6] = test system: Human dermal fibroblast cells; assay: SRB assay, fibroblast control cells; type: cell-based; settings: read-out: IC50 ± SEM Fibroblast, 48 h, control cell line for melanoma
Method in brief: as §1

[7] = test system: A375 cells; assay: SRB antiproliferative assay, A375 melanoma cells; type: cell-based, human; settings: read-out: IC50 ± SEM A375
Method in brief: as §1

[8] = read-out: Aver. (average IC50 of three melanoma cells IC50s)
[9] = read-out: IC50 range over melanoma cell lines
[10] = SRB, 48 h, diastereomeric mixtures

IC50 [2]	Compound	IC50 [3, 8]	also measured
6.9 µM	CCCCCCCCCCCCCCCCCCNC(=O)[C@@H]1CSC(c2ccccc2)N1 (mixture of isomers) [Compound 1a, (2RS,4R)-2-Phenyl-thiazolidine-4-carboxylic acid octadecylamide]	11.6 µM	GI50 [1]: 0.12 to 10.9 µM
–	CCCCCCCCCCCCCCCCCCNC(=O)[C@@H]1CSC(c2cc(OC)c(OC)c(OC)c2)N1 (mixture of isomers) [Compound 3aa, (2RS,4R)-2-(3,4,5-Trimethoxy-phenyl)-thiazolidine-4-carboxylic acid octadecylamide]	–	fold more potent than 1a against prostate cancer cells ([2]; from average IC50): 2.4 fold
3.2 µM	CCCCCCCCCCCCCCCCCCNC(=O)[C@@H]1CSC(c2ccc(OC)c(OC)c2)N1 (mixture of isomers) [Compound 3ba, (2RS,4R)-2-(3,4-Dimethoxy-phenyl)-thiazolidine-4-carboxylic acid octadecylamide]	8 µM	–
1.2 µM	CCCCCCCCC/C=C/CCCCCCCNC(=O)[C@@H]1CSC(c2ccc(OC)c(OC)c2)N1 (mixture of isomers) [Compound 3bc, (2RS,4R)-2-(3,4-Dimethoxy-phenyl)-thiazolidine-4-carboxylic acid (E)-octadec-8-enylamide]	–	–
4.8 µM	CCCCCCCCCCCCCCCCNC(=O)[C@@H]1CSC(c2ccccc2OC)N1 (mixture of isomers) [Compound 3ca, (2RS,4R)-2-(2-Methoxy-phenyl)-thiazolidine-4-carboxylic acid hexadecylamide]	3.2 µM	–
0.7 µM	CCCCCCCCCCCCCCCCNC(=O)[C@@H]1CSC(c2cccc(OC)c2)N1 (mixture of isomers) [Compound 3da, (2RS,4R)-2-(3-Methoxy-phenyl)-thiazolidine-4-carboxylic acid hexadecylamide]	2 µM	–
1.6 µM	CCCCCCCCCCCCCCCCNC(=O)[C@@H]1CSC(c2ccc(OC)cc2)N1 (mixture of isomers) [Compound 3ea, (2RS,4R)-2-(4-Methoxy-phenyl)-thiazolidine-4-carboxylic acid hexadecylamide]	1.6 µM	–
2.8 µM	CCCCCCCCCCCCCCCCNC(=O)[C@@H]1CSC(c2ccc(N(C)C)cc2)N1 (mixture of isomers) [Compound 3fa, (2RS,4R)-2-(4-Dimethylamino-phenyl)-thiazolidine-4-carboxylic acid hexadecylamide]	–	–
3 µM	CCCCCCCCCCCCCCCCNC(=O)[C@@H]1CSC(c2ccccc2NC(C)=O)N1 (mixture of isomers) [Compound 3ga, (2RS,4R)-2-(2-Acetylamino-phenyl)-thiazolidine-4-carboxylic acid hexadecylamide]	7.1 µM	–
–	CC(=O)Nc1ccc(C2N[C@H](C(=O)NC34CC5CC(CC(C5)C3)C4)CS2)cc1 (mixture of isomers) [Compound 3ib, (2RS,4R)-2-(4-Acetylamino-phenyl)-thiazolidine-4-carboxylic acid adamantan-1-ylamide]	120 µM	–
–	CC(=O)Nc1ccc(C2N[C@H](C(=O)NC3C4CC5CC(C4)CC3C5)CS2)cc1 (mixture of isomers) [Compound 3ic, (2RS,4R)-2-(4-Acetylamino-phenyl)-thiazolidine-4-carboxylic acid adamantan-2-ylamide]	79.5 µM	–
–	CC(=O)Nc1ccc(C2N[C@H](C(=O)Nc3ccc(-c4ccccc4)cc3)CS2)cc1 (mixture of isomers) [Compound 3if, (2RS,4R)-2-(4-Acetylamino-phenyl)-thiazolidine-4-carboxylic acid biphenyl-4-ylamide]	5.3 µM	–
1.7 µM	CCCCCCCCC#CCCCCCCCCCNC(=O)[C@@H]1CSC(c2ccc(NC(C)=O)cc2)N1 (mixture of isomers) [Compound 3ii, (2RS,4R)-2-(4-Acetylamino-phenyl)-thiazolidine-4-carboxylic acid nonadec-10-ynylamide]	–	–
–	CCCCCCCCCCCCCCCCNC(=O)[C@@H]1CSC(c2ccccc2)N1 (mixture of isomers) [Compound 3ja, (2RS,4R)-2-Phenyl-thiazolidine-4-carboxylic acid hexadecylamide]	–	IC50 [3, 9]: 0.7 to 2.1 µM
1.7 µM	CCCCCCCCC/C=C\CCCCCCCNC(=O)[C@@H]1CSC(c2ccccc2)N1 (mixture of isomers) [Compound 3jb, (2RS,4R)-2-Phenyl-thiazolidine-4-carboxylic acid (Z)-octadec-8-enylamide]	4.4 µM	–
–	CCCCCCCCC/C=C/CCCCCCCNC(=O)[C@@H]1CSC(c2ccccc2)N1 (mixture of isomers) [Compound 3jc, (2RS,4R)-2-Phenyl-thiazolidine-4-carboxylic acid (E)-octadec-8-enylamide]	5.9 µM	IC50 ([4]; Homo sapiens, WM164, 48 h): 2.4 ± 0.2 µM
–	CCCCCCCCCCCCCCCCOC(=O)[C@@H]1CSC(c2ccc(NC(C)=O)cc2)N1 (mixture of isomers) [Compound 5, (2RS,4R)-2-(4-Acetylamino-phenyl)-thiazolidine-4-carboxylic acid hexadecyl ester]	29.5 µM	–
–	CCCCCCCCCCCCCCCCNC[C@@H]1CSC(c2ccccc2)N1 (mixture of isomers) [Compound 8a, (2RS,4R)-Hexadecyl-(2-phenyl-thiazolidin-4-ylmethyl)-amine hydrochloride]	7.5 µM	–
1.8 µM	CCCCCCCCCCCCCCCCNC(=O)[C@@H]1CSC(c2ccc(N)cc2)N1 (mixture of isomers) [Compound 13b, (2RS,4R)-2-(4-Amino-phenyl)-thiazolidine-4-carboxylic acid hexadecylamide]	–	–
–	CCCCCCCCCCCCCCCCNC(=O)[C@@H]1CSC(c2ccc(NS(C)(=O)=O)cc2)N1 (mixture of isomers) [Compound 15a, (2RS,4R)-2-(4-Methanesulfonylaminophenyl)-thiazolidine-4-carboxylic acid hexadecylamide]	60.9 µM	IC50 [3, 9]: 5.7 to 114 µM
2 µM	CCCCCCCCCCCCCCCCNC(=O)[C@@H]1CSC(c2ccc(NC(N)=O)cc2)N1 (mixture of isomers) [Compound 15c, (2RS,4R)-2-(4-Ureido-phenyl)-thiazolidine-4-carboxylic acid hexadecylamide]	3.9 µM	–
–	[NH2][Pt]([NH2])([Cl])[Cl] [CDDP, cisplatin, reference compound]	–	IC50 [5]: > 100 µM; IC50 [6]: > 100 µM; IC50 [7, 10]: > 100 µM; IC50 [4, 10]: > 100 µM; Antiproliferative activity on melanoma cell lines, in words ([3]; reference compounds, in vitro): resistant
1 µM	CCCCCCCCC/C=C\CCCCCCCNC(=O)[C@@H]1CSC(c2cc(OC)c(OC)c(OC)c2)N1 (stereo partly drawn) [Compound 3ab, (2RS,4R)-2-(3,4,5-Trimethoxy-phenyl)-thiazolidine-4-carboxylic acid octadec-8-cis-enylamide]	2.8 µM	–
0.8 µM	CCCCCCCCC/C=C/CCCCCCCNC(=O)[C@@H]1CSC(c2cc(OC)c(OC)c(OC)c2)N1 (stereo partly drawn) [Compound 3ac, (2RS,4R)-2-(3,4,5-Trimethoxy-phenyl)-thiazolidine-4-carboxylic acid octadec-8-trans-enylamide]	2 µM	–
1 µM	CC(=O)Nc1ccc(C2N[C@H](C(=O)Nc3ccc4cc5ccccc5cc4c3)CS2)cc1 (some centres unmarked) [Compound 3ie]	3.4 µM	–
1 µM	CCCCCCCCCCCCCCCCNC(=O)[C@@H]1CSC(c2ccc(NC(=O)CCl)cc2)N1 (stereo partly drawn) [Compound 15b, (2RS,4R)-2-[4-(2-Chloro-acetylamino)-phenyl]-thiazoli-dine-4-carboxylic acid hexadecylamide]	39.8 µM	IC50 [3, 9]: 5.7 to 114 µM
–	CCCCCCCCCCCCCCCCNC(=O)[C@@H](N)CSC [Compound 16a, (2R)-2-Amino-N-hexadecyl-3-methylsulfanyl-propion-amide]	–	IC50 [3, 9]: 12.9 to 14.4 µM
–	CCCCCCCCCCCCCCCCNC(=O)[C@@H](N)CSCc1ccccc1 [Compound 16c, (2R)-2-Amino-3-benzylsulfanyl-N-hexadecyl-propionamide]	–	IC50 [3, 9]: 12.8 to 15.1 µM
–	CCCCCCCCCCCCCCCCNC(=O)CNCc1ccc(NC(C)=O)cc1 [Compound 16d, 2-(4-Acetylamino-benzylamino)-N-hexadecyl-acetamide]	–	IC50 [3, 9]: 10.2 to 11.9 µM
–	CNC(=O)c1cc(Oc2ccc(NC(=O)Nc3ccc(Cl)c(C(F)(F)F)c3)cc2)ccn1 [Sorafenib, reference compound]	–	IC50 ([7]; Homo sapiens, A-375, 48 h): 5.4 ± 0.5 µM
